Holding throughout (type): functional
Assay [1] deals with M14. In words: Cytostatic activity against human M14 cells. The essentials: (§1)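 NCI-60 human tumor cell line screen run by the US National Cancer Institute under the NIH Developmental Therapeutics Program protocol. A single-dose prescreen at 10 µM came first. Selected compounds then went into the 5-dose assay. Cytostatic activity is reported as GI50 (µM).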
Assay [2] deals with OVCAR-3. In words: Cytostatic activity against human OVCAR3 cells. The procedure, abridged: as §1
Assay [3] relates to SNB-75. In words: Cytostatic activity against human SNB75 cells. The essentials:
(§2)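 Human tumour cell lines from the NCI-60 panel, tested at the US National Cancer Institute under the NIH Developmental Therapeutics Program protocol. A single-dose prescreen at 10 µM came first. Selected compounds then went to a 5-dose assay, which gave GI50 and TGI values in µM.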

For assay [4], the system named is UO-31. Briefly: Cytostatic activity against human UO31 cells. The essentials: as §2
For assay [5], the system named is IGROV-1. Briefly: Cytostatic activity against human IGROV1 cells. The procedure, abridged:
as §1

Assay [6] has as its system UACC-257. In words: Cytostatic activity against human UACC257 cells. The essentials: as §2
Assay [7] deals with Hs-578T. Briefly: Cytostatic activity against human Hs 578T cells. The procedure, abridged:
as §1

Assay [8] has as its system Malme-3M. In words: Cytostatic activity against human MALME-3M cells. The procedure, abridged: as §1
The test system of assay [9] is MDA-MB-231. In words: Cytostatic activity against human MDA-MB-231/ATCC cells. The essentials: as §1
The subject of assay [10] is HT-29. Briefly: Cytostatic activity against human HT-29 cells. The essentials:
as §1

The subject of assay [11] is SF-268. Briefly: Cytostatic activity against human SF268 cells. The essentials: as §1
The test system of assay [12] is MDA-MB-435. Briefly: Cytostatic activity against human MDA-MB-435 cells. The procedure, abridged: as §1
Assay [13] has as its system UACC-62. In words: Cytostatic activity against human UACC62 cells. The essentials: as §2
Assay [14] has as its system U-251. In words: Cytostatic activity against human U251 cells. The essentials:
as §2

In assay [15] the test system is NCI-H522. Briefly: Cytostatic activity against human NCI-H522 cells. The procedure, abridged:
as §1

The test system of assay [16] is NCI-H460. In words: Cytostatic activity against human NCI-H460 cells. The essentials:
as §1

Data on two compounds can be found in ChEMBL document CHEMBL2062469, “1-(2-Mercaptobenzenesulfonyl)-3-hydroxyguanidines--novel potent antiproliferatives, synthesis and in vitro biological activity” (2012).

The structures appear in SMILES notation.

For `N=C(NO)NS(=O)(=O)c1cc(-c2nnc(-c3ccc(Cl)cc3)s2)c(Cl)cc1SCc1ccc2c(c1)OCO2`, the GI50 was 2.14 µM in [1]; 1.62 µM in assay [2]; 1.78 µM in assay [3]; 3.72 µM in assay [4]; 3.47 µM in [5]; 3.55 µM in assay [6]. Besides, the GI50 in [7] is 2.4 µM; in assay [8], 2.24 µM; in assay [9], 5.13 µM; in [10] it was 2.29 µM; in assay [11] it was 2.04 µM; in assay [12] it was 2.63 µM. The GI50 came out at 2.14 µM in assay [13], 10.7 µM in [14], 1.86 µM in assay [15] and 2.34 µM in [16].

For `N=C(NO)NS(=O)(=O)c1cc(-c2nc(-c3ccc(Cl)cc3)cs2)c(Cl)cc1SCc1ccc2c(c1)OCO2`, the GI50 in assay [5] is 25.1 µM; in assay [9], 12.6 µM; in assay [11], 6.46 µM; in assay [12], 3.89 µM; in [13], 7.76 µM; in assay [14], 11.2 µM.

Usually GI50 stands for the concentration that inhibits growth by half.
